Scp1 inh = blocks human Scp-1 phosphatase activity; Q9GZU7; Recombinant Scp1, phosphopeptide, malachite green phosphate absorbance; inhibition, % at 20 µM; 0.88% of 340,000 active; AID 493091;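 active = inhibition above about 50% at 20 µM, limit read from the data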;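 also: plate controls were DMSO wells with enzyme for no effect and wells lacking enzyme for full effect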
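Material – SCP-1 phosphatase catalytic domain, residues 76-261 · Buffer or medium – Acidic Tris acetate buffer with magnesium and detergent · Also added – Phospho 17-mer peptide substrate · Compound – single 20 µM dose, 1% DMSO · Times – 45 min room-temperature reaction, 5 min colour, 30 min stabiliser · Technique – Phosphate-binding colour reagent, absorbance read at 630 nm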
STEP block = blocks human striatal-enriched tyrosine phosphatase | recombinant STEP, OMFP fluorogenic substrate, fluorescence | P54829 | 0.25% of 360,000 active | inhibition, % at 20 µM;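 active = inhibition at 20 µM, scaled per plate between control wells, above about 37%, limit read from the data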;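 also: 0% = DMSO with enzyme and substrate and 100% = substrate only without enzyme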
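Test system: STEP tyrosine phosphatase / Reagent: OMFP at 25 µM / Doses: 20 µM, 1% DMSO / Read-out: percent inhibition scaled to no-enzyme and uninhibited-enzyme controls, plate-pattern corrected / Detection: FITC-channel fluorescence of OMFP product / Medium: Bis-Tris buffer pH 6.0, 2.5 mM DTT, 0.005% Tween 20 / Schedule: 20 min at room temperature, dark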
PP1 inh = blocks human PP1-alpha phosphatase, a PP5 counter-screen | purified PP1alpha, OMFP fluorescence | inhibition, % at 6.7 µM | 0.9% of 320,000 active | AID 2235;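 active = inhibition above the mean inhibition of all tested compounds plus 3 SD, computed separately for each screening campaign, cut at about 15% in these data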
LMPTP inh = LMPTP (human) inhibition. AID 651560. P24666. 0.22% of 360,000 active. recombinant LMPTP-A, OMFP fluorogenic substrate, fluorescence intensity. inhibition, % at 20 µM;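 active = compounds that cut the enzyme signal by at least half of the control window in the single-dose screen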;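 also: plate controls were DMSO wells with enzyme plus substrate for no effect and substrate without enzyme for full effect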
Target sequence (P24666 whole entry, looked up): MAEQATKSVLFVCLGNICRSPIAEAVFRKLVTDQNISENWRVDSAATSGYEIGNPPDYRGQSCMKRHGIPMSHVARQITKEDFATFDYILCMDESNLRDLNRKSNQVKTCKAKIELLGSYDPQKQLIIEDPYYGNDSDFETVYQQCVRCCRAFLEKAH
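Test system: LMPTP-A, protein tyrosine phosphatase of low molecular weight; Input: 0.625 nM enzyme; Incubation: 50 min dark incubation at room temperature; Signal: endpoint fluorescence intensity from OMFP dephosphorylation; Read-out basis: % inhibition versus control wells.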
PP5 inh = PP5 (human) phosphatase inhibition. P53041. purified PP5c, OMFP substrate fluorescence. inhibition, % at 6.7 µM. 0.18% of 320,000 active. AID 1987;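 active = inhibition above the campaign's mean inhibition across all tested compounds plus 3 SD, cut at about 9.5% in these data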;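 also: 0% = DMSO only and 100% = 100 µM cantharidin control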
Target sequence (P53041 whole entry, looked up): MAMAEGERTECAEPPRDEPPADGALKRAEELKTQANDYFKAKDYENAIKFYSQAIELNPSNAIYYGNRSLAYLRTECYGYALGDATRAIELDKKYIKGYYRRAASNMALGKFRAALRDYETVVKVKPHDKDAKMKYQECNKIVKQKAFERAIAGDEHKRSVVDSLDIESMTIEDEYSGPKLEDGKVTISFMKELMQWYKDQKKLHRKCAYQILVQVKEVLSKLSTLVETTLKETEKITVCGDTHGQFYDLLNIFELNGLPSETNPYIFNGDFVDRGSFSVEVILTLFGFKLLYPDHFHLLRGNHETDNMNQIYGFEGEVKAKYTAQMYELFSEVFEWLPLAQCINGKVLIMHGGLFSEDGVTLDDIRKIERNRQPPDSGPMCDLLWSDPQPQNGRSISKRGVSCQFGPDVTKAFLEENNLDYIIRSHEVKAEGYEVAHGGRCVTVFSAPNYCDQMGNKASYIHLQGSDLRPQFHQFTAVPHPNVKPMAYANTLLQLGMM
PP1 inh confirm = confirmation of human PP1 phosphatase inhibitors; shares compounds with PP1 inh; purified PP1alpha, OMFP substrate fluorescence; inhibition, % at 6.7 µM; 52% of 1,900 active;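 active = mean PP1 inhibition above a set limit taken from the earlier primary screen, cut at about 15% in these data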
PP5 counter = counter-screen for PP1 inhibitors: human PP5 phosphatase inhibition | purified PP5c, OMFP fluorescence | 4% of 1,900 active | inhibition, % at 6.7 µM | shares compounds with PP1 inh;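 active = mean PP5 inhibition over triplicate wells above about 9.5% taken from the earlier PP1 screen, limit read from the data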
The depositor's hits bear a star; x = not tested or not shown. An excerpt weighted towards active compounds, which were near 1.9% of everything screened.

SMILES	Scp1 inh	STEP block	PP1 inh	LMPTP inh	PP5 inh	PP1 inh confirm	PP5 counter
Fc1ccc(-[n+]2nc(Nc3ccccc3)sc2-c2c3ccccc3cc3ccccc23)cc1	14	6	22*	67*	2	5	1
CCOC(=O)N1CCC(N(CCN(C)C)C(=S)Nc2cc(C)ccc2C)CC1	-3	-1	-3	-10	-1	x	x
CC(CC(=O)NCc1ccco1)S(=O)(=O)c1ccc2c(c1)CCN2C(=O)C1CC1 (stereo not drawn)	-6	-2	0	-1	-2	x	x
CCOC(=O)CC1(NC(=O)C2CCC(=O)N(CCc3ccccc3)C2)CCCCC1 (stereo not drawn)	-2	-3	20*	0	-1	0	2
CCCOc1ccc(/C=N/Nc2cc(N3CCOCC3)ncn2)c(O)c1	-3	-1	27*	0	0	23*	-6
Cc1cc(C)nc(SCc2ccc(C(=O)N/N=C/c3cccc(O)c3O)cc2)n1	-8	2	25*	4	2	28*	0
CCN(c1ccccc1)S(=O)(=O)c1ccc(C(=O)Nc2nnc(CSC)o2)cc1	-10	1	38*	-2	4	28*	2
CCCCCc1c2c(cc(O)c1C(=O)O)OC(=O)c1c(cc(OC)cc1C(=O)CCCC)O2	-21	1	25*	6	5	28*	2
CC(=O)c1c(C)[nH]c(C(=O)COC(=O)CCNS(=O)(=O)c2ccc(C)c(C)c2)c1C	10	-1	x	0	x	x	x
Cc1cccc2c1-c1sc(C(=O)Nc3nccs3)cc1CO2	1	0	21*	0	1	3	-3
Cc1cccc(N2CCN(C(=O)CC(NC(=O)c3ccccc3)c3ccccc3)CC2C)c1 (stereo not drawn)	-5	-1	20*	0	3	-2	-3
COc1ccc(NC(=O)CSc2nc(O)cc(=O)n2-c2ccc(OC)cc2)cc1	-6	2	19*	1	1	-4	-7
CCOc1cccc(-c2nn(-c3ccccc3)cc2/C=C(/C#N)C(=O)NCCCn2ccnc2)c1	2	3	26*	-4	3	17*	4
C/C=C(\C)C(=O)Nc1cccc(C2=NOC3(C2)C[C@@H](C(N)=O)N(C(=O)/C(C)=C/C)C3)c1 (stereo partly drawn)	-9	-3	-1	-2	0	x	x
CC(Oc1ccc(F)cc1)C(=O)Nc1nc(-c2ccccn2)cs1 (stereo not drawn)	-3	-3	21*	2	0	32*	0
C=Cn1cc[n+](CC(=O)c2cccs2)c1	-10	-3	1	-3	1	x	x
Cc1cc(/C=N/n2cnnc2)c(C)n1-c1ccc(OCc2ccc(Cl)cc2)cc1	4	3	28*	7	4	26*	0
Clc1cc(Cl)cc(C2=NC(Cc3ccccc3)CO2)c1 (stereo not drawn)	-4	6	-3	-2	0	x	x
Nc1c(C(=O)NC2CC2)sc2nc3c(c(-c4ccco4)c12)CC/C3=C/c1ccco1	84*	15	54*	71*	1	21*	5
CCOc1ccc(C(C(=O)NC2CCCC2)N(Cc2ccccc2)C(=O)c2nsc(Cl)c2Cl)cc1 (stereo not drawn)	-14	3	6	5	6	x	x
CCc1nnc(NC(=O)CN2CCN(c3cccc(OC)c3)CC2)s1	-13	0	34*	1	1	-4	-4
CCCCCCN(C(=O)CCCCCN1C(=O)NC(c2ccc(-c3ccccc3)cc2)C(C(=O)OCc2ccccc2)=C1C)C(C)C(=O)NCCCC (stereo not drawn)	x	x	25*	x	3	23*	4
COc1ccccc1-c1nc(SCC(=O)NCc2ccco2)c2c(=O)n(C)c(=O)n(C)c2n1	1	1	-1	1	5	x	x
Cc1ccc(-c2nnn(CC(=O)N(CC(=O)NC3CCCC3)c3cnc4ccccc4c3)n2)o1	-4	2	-4	0	3	x	x
COc1cccc(-n2c(SCC(=O)Nc3ccc4c(c3)CCC4)nc3ccccc3c2=O)c1	-13	4	19*	3	1	4	1
SMILES	Scp1 inh	STEP block	PP1 inh	LMPTP inh	PP5 inh	PP1 inh confirm	PP5 counter
O=c1cc(-c2ccccc2Cl)oc2c(NS(=O)(=O)c3ccccc3OC(F)(F)F)ccc(O)c12	-8	x	24*	x	-1	7	0
N/C(CCCN1CCCCC1)=N/O	-2	0	0	-5	-1	x	x
C#CCOCCOCCOCCNc1nc(N2CCN(C(=O)CCCCCCCCCCNC(=O)Cn3cc(CCCCCN)nn3)CC2)nc(N2CCN(C(=O)CCCCCCCCCCNC(=O)[C@H]([C@@H](C)CC)n3cc(CCCCN=C(N)N)nn3)CC2)n1	40	8	70*	5	3	55*	1
COc1ccc(-n2c(Cn3c(=O)sc4ccccc43)nnc2SCC(=O)N2CCCC2)cc1	-4	-1	38*	1	1	-5	-6
Cc1cc(C)n(-c2nc(NC(C)(C)C)nc(NC(C)(C)C)n2)n1	1	0	2	0	0	x	x
O=C(Nc1ccc(F)cc1)C(c1ccccc1)N1CCN(CC(=O)N2CCOCC2)CC1 (stereo not drawn)	3	-3	-1	0	4	x	x
CCn1c(C(=O)NCCCc2ccccc2)cc2sccc21	-9	2	1	4	1	x	x
O=C(Nc1nccs1)c1ccc(-c2ccc(Cl)cc2)o1	-11	3	2	4	1	x	x
C(=N\Nc1nc2ccccc2[nH]1)/c1ccccc1	-3	-4	-8	2	0	x	x
O=C1CC(=C2c3ccccc3-c3ccccc32)C(=O)N1CCCCN1CCN(c2ccccc2)CC1	5	10	26*	34	0	28*	-3
Cc1sc2nc(CSC(C)C(=O)N(C)CC(=O)Nc3ccccc3C(F)(F)F)[nH]c(=O)c2c1C (stereo not drawn)	-11	-2	0	1	-2	x	x
Nc1ncnc2oc(-c3ccco3)c(-c3ccco3)c12	66*	30	25*	61*	2	16*	-2
CC1CCN(S(=O)(=O)c2cc(C(=O)Nc3ccccn3)ccc2Br)CC1	-4	-3	-2	0	0	x	x
CC(C)Cc1nnc(NC(=O)CCC(=O)NC2CCCc3ccccc32)s1 (stereo not drawn)	-9	-3	2	1	1	x	x
Nc1cccc2nsnc12	15	1	-2	0	1	x	x
COc1ccccc1NC(C)=O	-3	4	-2	-1	-2	x	x
CC1=NOC(=O)/C1=C/c1ccc(-c2ccc(Cl)cc2)o1	x	5	18*	4	2	49*	-2
Oc1c(C(c2ccc(Cl)cc2)N2CCCC2)cc(Cl)c2cccnc12 (stereo not drawn)	-12	6	25*	3	5	22*	-2
Cc1ccccc1C1C(C#N)=C2N=C(N)c3c(sc4c3CCCCC4)N2C2=C1C(=O)CCC2 (stereo not drawn)	5	4	25*	12	1	18*	9
Cc1cc(C(=O)OC(C)C(=O)Nc2nc(-c3ccccc3)cs2)c(C)o1 (stereo not drawn)	-4	1	3	3	1	x	x
